The record followed here is paper PMC12508127 (Nature Communications, 2025).

Converted amounts (≈) assume the structure as drawn. Like-named read-outs stand apart in the source and are kept apart here.

Data set [1] deals with FHB (Fusarium graminearum). The conditions noted are these: in vivo.
Data set [2] is described as follows: Average thousand grain weight and yield increase, FHB field trial. It is filed as in vivo, wheat. The conditions noted are these: 150 g a.i./ha. In short, it runs like this:
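Field plots (20 m2) in Huai'an, wheat variety yannong 1212, with Fusarium graminearum head blight. Test compound as 10% emulsifiable concentrate at 112.5, 150 and 180 g a.i./ha, sprayed at early and peak anthesis. Commercial fungicides served as positive controls and water as negative control. Five-point sampling, 100 mature spikes per point, pooled, air-dried and threshed. 1000 random grains weighed, three replicates per treatment.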

Another data set deals with Exserohilum turcicum. In kind it is cell-based. Particulars: 1.56 mg/L.
Data set [3] deals with deoxynivalenol (DON) content. In kind it is in vivo, wheat. Particulars: field; for DON content: wheat flour.
Data set [4] deals with cucumber powdery mildew (CPM, Sphaerotheca fuliginea). The conditions noted are these: in vivo.
The subject of another data set is WPM (Erysiphe graminis). In kind it is in vivo. The conditions noted are these: WPM field trial, 187.5 g a.i./ha.
The test system of another data set is Alternaria alternata. In kind it is cell-based. The conditions noted are these: 1.56 mg/L.
In another data set the test system is Phytophthora infestans. In kind it is cell-based.
Data set [5] concerns wheat powdery mildew (WPM, Erysiphe graminis). In kind it is in vivo. The conditions noted are these: greenhouse.
For data set [6], the system named is zebrafish (Brachydanio rerio H-B.). Briefly: Acute toxicity zebrafish, static test. It is filed as in vivo. The procedure, abridged:
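Juvenile zebrafish (not sexually mature) held at 22–23 °C on a 16–8 h light-dark cycle. Static exposure followed the national fish acute toxicity guideline. Definitive test used 1.20, 1.00, 0.833, 0.694, 0.578 and 0.482 mg a.i./L, with dechlorinated tap water as blank control. One replicate of 10 fish per group.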

A further data set concerns the target porcine SDH (Sus scrofa, UniProt A5GZW8+D0VWV4+Q007T0). Briefly: SDH activity assay. In kind it is biochemical. The conditions noted are these: read-out: Ki, Porcine; inhibition constant against porcine SDH.
Another data set concerns Fusarium oxysporum. In kind it is cell-based. The conditions noted are these: 1.56 mg/L.
For another data set, the system named is Phytophthora capsica. In kind it is cell-based. The conditions noted are these: 1.56 mg/L.
Another data set has as its system Fusarium graminearum. It is filed as cell-based.
A further data set concerns Sclerotinia sclerotiorum. In kind it is cell-based. The conditions noted are these: 1.56 mg/L.
Data set [7] concerns Fusarium pseudograminearum. It is filed as cell-based.
The subject of the next data set is Alternaria solani. It is filed as cell-based. Particulars: 1.56 mg/L.
A further data set deals with ScSDH (Saccharomyces cerevisiae, UniProt P21801+P33421+P37298+Q00711). Briefly: SDH activity assay. It is filed as biochemical.
Chain of ScSDH (Q00711 29-640): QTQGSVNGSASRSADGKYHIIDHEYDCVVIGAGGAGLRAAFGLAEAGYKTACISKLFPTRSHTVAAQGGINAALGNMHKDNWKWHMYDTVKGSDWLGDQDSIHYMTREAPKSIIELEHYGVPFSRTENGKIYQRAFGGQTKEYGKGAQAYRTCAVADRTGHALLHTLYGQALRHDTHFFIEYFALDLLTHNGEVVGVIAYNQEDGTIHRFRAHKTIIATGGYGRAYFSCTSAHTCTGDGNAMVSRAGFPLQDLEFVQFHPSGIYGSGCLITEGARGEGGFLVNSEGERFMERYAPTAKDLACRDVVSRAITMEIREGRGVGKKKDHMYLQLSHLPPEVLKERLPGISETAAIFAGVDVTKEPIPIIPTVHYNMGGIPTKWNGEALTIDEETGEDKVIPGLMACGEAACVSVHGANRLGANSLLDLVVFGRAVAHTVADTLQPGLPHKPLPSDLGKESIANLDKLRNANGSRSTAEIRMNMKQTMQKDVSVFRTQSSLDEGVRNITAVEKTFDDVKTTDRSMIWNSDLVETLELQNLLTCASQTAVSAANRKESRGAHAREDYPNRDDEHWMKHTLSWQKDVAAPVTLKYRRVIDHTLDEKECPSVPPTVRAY
Chain of ScSDH (P21801 21-266): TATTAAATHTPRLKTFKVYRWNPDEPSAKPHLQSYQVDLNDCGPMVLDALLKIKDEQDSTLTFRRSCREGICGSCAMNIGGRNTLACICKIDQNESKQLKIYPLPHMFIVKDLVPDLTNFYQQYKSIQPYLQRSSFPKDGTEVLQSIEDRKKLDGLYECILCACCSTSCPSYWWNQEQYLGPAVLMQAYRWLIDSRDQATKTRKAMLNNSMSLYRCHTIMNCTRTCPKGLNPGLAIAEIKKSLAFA
Chain of ScSDH (P33421 51-198): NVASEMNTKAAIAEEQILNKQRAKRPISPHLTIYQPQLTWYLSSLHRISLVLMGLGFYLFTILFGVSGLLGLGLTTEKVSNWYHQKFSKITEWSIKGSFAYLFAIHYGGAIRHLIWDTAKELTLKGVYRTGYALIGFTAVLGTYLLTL
Chain of ScSDH (P37298 32-181): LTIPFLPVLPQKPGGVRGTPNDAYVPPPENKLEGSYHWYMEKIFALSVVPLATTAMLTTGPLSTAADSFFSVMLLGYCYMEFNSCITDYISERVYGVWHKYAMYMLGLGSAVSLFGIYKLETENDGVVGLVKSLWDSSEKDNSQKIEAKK
A further data set concerns Ustilaginoidea virens. In kind it is cell-based. The conditions noted are these: 1.56 mg/L.

Chain of porcine SDH (Q0QF01 43-664 partner): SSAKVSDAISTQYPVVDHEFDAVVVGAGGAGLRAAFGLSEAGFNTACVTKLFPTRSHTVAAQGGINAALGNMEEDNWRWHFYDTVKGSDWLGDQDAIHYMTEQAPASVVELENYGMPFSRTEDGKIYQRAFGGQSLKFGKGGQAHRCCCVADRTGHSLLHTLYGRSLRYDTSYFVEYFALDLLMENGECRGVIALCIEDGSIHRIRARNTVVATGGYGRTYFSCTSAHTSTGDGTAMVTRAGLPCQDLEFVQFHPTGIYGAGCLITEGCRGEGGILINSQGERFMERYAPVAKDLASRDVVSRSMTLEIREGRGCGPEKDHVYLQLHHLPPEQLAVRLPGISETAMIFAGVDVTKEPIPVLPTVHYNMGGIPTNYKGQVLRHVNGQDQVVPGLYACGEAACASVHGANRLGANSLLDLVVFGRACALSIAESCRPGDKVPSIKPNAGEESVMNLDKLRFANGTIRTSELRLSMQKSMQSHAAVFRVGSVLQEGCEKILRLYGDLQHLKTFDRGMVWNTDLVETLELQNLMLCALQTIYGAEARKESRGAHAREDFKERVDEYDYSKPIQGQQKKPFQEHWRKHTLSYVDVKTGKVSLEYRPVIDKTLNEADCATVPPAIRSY
Chain of porcine SDH (Q007T0 29-280): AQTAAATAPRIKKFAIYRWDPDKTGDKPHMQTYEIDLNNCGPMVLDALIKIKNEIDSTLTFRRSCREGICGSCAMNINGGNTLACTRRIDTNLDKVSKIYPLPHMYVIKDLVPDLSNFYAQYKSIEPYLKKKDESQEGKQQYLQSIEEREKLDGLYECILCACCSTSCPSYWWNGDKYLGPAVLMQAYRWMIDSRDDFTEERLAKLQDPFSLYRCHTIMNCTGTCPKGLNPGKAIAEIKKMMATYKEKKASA
Chain of porcine SDH (D0VWV4 30-169): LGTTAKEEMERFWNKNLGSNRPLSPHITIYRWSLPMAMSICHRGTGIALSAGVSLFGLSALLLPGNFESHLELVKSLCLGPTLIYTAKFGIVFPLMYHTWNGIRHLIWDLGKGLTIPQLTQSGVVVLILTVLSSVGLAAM
Chain of porcine SDH (A5GZW8 57-159 limits assumed): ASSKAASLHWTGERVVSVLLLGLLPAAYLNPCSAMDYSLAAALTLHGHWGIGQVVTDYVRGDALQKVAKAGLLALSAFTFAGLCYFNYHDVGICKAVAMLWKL

Turning to `OCC1=C[C@H](N[C@H]2C[C@H](CO)[C@@H](O[C@@H]3O[C@H](CO)[C@@H](O)[C@H](O)[C@H]3O)[C@H](O)[C@H]2O)[C@H](O)[C@@H](O)[C@@H]1O` [validamycin], the “Control efficiency (%)” value in data set [1] came to 48.42%.
By EC50 is commonly meant the concentration at which the effect is half-maximal. For orientation: Ki means a dissociation constant, usually derived from enzyme kinetics or from competition with a known ligand. In general, IC50 refers to the point on the concentration scale where inhibition reaches its midpoint. Take `C=C(CN(C(=O)c1c(C(F)F)nn(C)c1F)C1CC1)c1ccc(Cl)cc1Cl` [E8, enprocymid]: in [2], the “Yield increase rate (%)” value turned out to be 10.18%. Besides, in the data set with Exserohilum turcicum, the “inhibition rate (%), Et” value was 100.00%. Moreover, the “DON inhibition rate (%)” value in data set [3] (150 g a.i./ha) was determined as 86.05%; in [3] (180 g a.i./ha), 89.40%. The “DON content” value in [3] (150 g a.i./ha) was found to be 217.5 µg/kg; in [3] (180 g a.i./ha), 165.3 µg/kg. Moreover, the “EC50” value came to 0.5431 µg/mL (≈ 1.3 µM) in [4] and 0.0462 µg/mL (≈ 0.11 µM) in data set [5] (WPM). For the same compound, the “Control efficiency (%)” value in the data set with WPM (Erysiphe graminis) was found to be 92.38%; in [1], 88.81%. In the data set on Alternaria alternata, the “inhibition rate (%), Aa” value came out at 95.67%. Moreover, in the data set on Phytophthora infestans, the “inhibition rate (%), Pi” value was 81.97%. Also, the “activity against WPM relative to PYD” value in data set [5] was “over 20 fold”. Also, in data set [6] (by LC50 (96 h)), the Toxicity level result was “moderately toxic”. Also, the “LC50 (96 h)” value in data set [6] (static test, 96 h) is 1.01 mg a.i./L. Also, the Ki at porcine SDH amounted to 281 ± 14 nM; at ScSDH (read-out: Ki, Yeast, inhibition constant against ScSDH) it was 19 ± 1 nM. Also, in the data set with Fusarium oxysporum, the “inhibition rate (%), Fo” value is listed as 87.33%. The “inhibition rate (%), Pc” value in the data set on Phytophthora capsica came to 76.33%. The “inhibition rate (%), Fg” value in the data set on Fusarium graminearum came to 97.31%. The “inhibition rate (%), Ss” value with Sclerotinia sclerotiorum is listed as 74.67%. The “inhibition rate (%), Fp” value in [7] came out at 85.33%. In addition, the “inhibition rate (%), As” value with Alternaria solani was 80.00%. For the same compound, the “potency relative to PYD (IC50)” value on ScSDH (E8 IC50 vs PYD IC50, ScSDH) is approximately 1.3 fold. In addition, on ScSDH (against ScSDH), the IC50 amounted to 30 ± 3 nM. Also, on ScSDH (ratio of Ki for porcine SDH and ScSDH), the Species selectivity is recorded as 14.78. Moreover, in the data set with Ustilaginoidea virens, the “inhibition rate (%), Uv” value turned out to be 100.00%.
On to `CC(C)(C)C(O)(CCc1ccc(Cl)cc1)Cn1cncn1` (centres unmarked) [tebuconazole], for which, in data set [1], the “Control efficiency (%)” value is reported as 84.45%.
